Activity calls are given as the source filed them. The calls are words filed in the database; no cut-off is given here.
Columns and labels:
[1] = Drug level in Krebs buffer treated with 1-Hydroxyl-2-cyano-3-(4-(methyl-L-glutaminate-N5-yl)-benzyloxy)-12-oxo-oleana-2(3),9(11)-dien-28-oic Acid Methyl Ester assessed as bovine kidney GGT-mediated metabolite formation at 100 uM at pH 7.4 after 8 hrs in presence of porcine liver esterase by HPLC analysis; type: ADME, Bos taurus; details: cattle, isolated protein, pH 7.4, 8 h
How it was run: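 Substrate at 100 μM in Krebs buffer, pH 7.4, 37 °C, with porcine liver esterase (2 U/mL), GGT (1 U/mL) and Gly-Gly (5 mM) for 8 h, in triplicate; products quantified by HPLC.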

[2] = target: Kelch-like ECH-associated protein 1 (Homo sapiens) (UniProt Q14145); assay: Inhibition of Keap1/Nrf2 (unknown origin) interaction transfected in HEK293 cells assessed as increase in cytosolic HO-1 levels at 200 to 1000 nM after 48 hrs by Western blot analysis; type: cell-based
How it was run: (§1)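 HEK293 cells grown in high-glucose DMEM with 10% FBS were treated in triplicate at 200 or 1000 nM for 48 h. Nuclear and cytosolic Nrf2, HO-1 and cytoplasmic NQO1 were measured by western blot with specific antibodies, with TBP and β-actin among the probed proteins. The nuclear/cytosolic Nrf2 ratio was derived from these blots. Three independent experiments, mean ± SD.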

Mus musculus [3] = assay: Renoprotective activity in db/db mouse assessed as […] in number of intraglomerular mesangial cells at 0.65 mg/kg, ip administered trice per week for 12 consecutive weeks measured at 11 weeks post dose by H/E-staining based microscopic analysis; type: functional, organism-based
How it was run: (§2)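 Male db/db mice, 8 weeks old, were randomized and dosed i.p. three times weekly for 12 weeks (vehicle: 5% Tween-80 in 0.9% saline; n = 6 per group). Kidneys were fixed in 4% PFA and paraffin-embedded. 5 μm sections were stained with HE, PAS or Masson's trichrome and examined at ×400.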

Mus musculus [4] = assay: Toxicity in db/db mouse assessed as increase in body weight at 0.65 mg/kg, ip administered thrice per week for 12 consecutive weeks measured every other day (reference value: 15%); type: organism-based; details: in vivo
How it was run: (§3)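 Male db/db mice (8 weeks old, specific pathogen-free, normal chow and filtered water ad libitum) were randomized and dosed i.p. three times weekly for 12 consecutive weeks; vehicle was 5% Tween-80 in 0.9% saline. Body weight and food and water consumption were recorded every other day.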

Mus musculus [5] = assay: Renoprotective activity in db/db mouse assessed as reduction in fused podocytes at 0.65 mg/kg, ip administered trice per week for 12 consecutive weeks measured at 11 weeks post dose by TEM microscopic analysis; type: functional, organism-based
How it was run: (§4)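 Male db/db mice (8 weeks old) were dosed i.p. three times weekly for 12 weeks in 5% Tween-80/0.9% saline, n = 6. Kidney tissue was fixed in 3% glutaraldehyde, cut into 80 nm ultrathin sections and examined by TEM. GBM thickness was measured at 30 random locations from three sections per kidney and averaged per mouse.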

Mus musculus [6] = assay: Anti-diabetic nephropathic activity in db/db mouse assessed as reduction in plasma uric acid levels at 0.65 mg/kg, ip administered trice per week for 12 consecutive weeks measured at 11 weeks post dose; type: functional, organism-based
How it was run: (§5)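 Male db/db mice, 8 weeks old, randomized; ip vehicle (5% Tween-80 in 0.9% saline) or drug three times weekly for 12 weeks, n = 6 per group. After 11 weeks, 24 h urine collected for volume, albumin and creatinine, with UACR calculated; blood then sampled for plasma BUN and uric acid. Mean ± SD, one-way ANOVA with Tukey test.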

Mus musculus [7] = assay: Renoprotective activity in db/db mouse assessed as reduction in glomerular basement thickening at 0.65 mg/kg, ip administered trice per week for 12 consecutive weeks measured at 11 weeks post dose by TEM microscopic analysis; type: functional, organism-based; how it was run: as §4
Mus musculus [8] = assay: Cardioprotective activity in C57BL/6 db/db mouse assessed as reduction in apoptotic cardiomyocyte levels at 0.65 mg/kg, ip administered for 12 weeks by TUNNEL assay; type: functional, organism-based
How it was run: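 db/db mice, 8 weeks old, with C57BL/6 controls; ip vehicle or drug for 12 weeks, n = 6 per group. Heart sections (5 μm) from paraformaldehyde-fixed, paraffin-embedded tissue analysed by TUNEL; percentage of apoptotic cardiomyocytes from three sections per mouse; mean ± SD from two separate experiments.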

hERG (KCNH2) = hERG (KCNH2) (Homo sapiens, UniProt Q12809); assay: Inhibition of human ERG expressed in CHO cells at 200 uM at -80 mV holding potential by patch clamp assay relative to control; type: cell-based; details: CHO cells expressing human ERG
Mus musculus [9] = assay: Renoprotective activity in db/db mouse assessed as reduction of fibrosis in glomeruli at 1 to 2 mg/kg, ip administered trice per week for 12 consecutive weeks measured at 11 weeks post dose by H/E-staining based microscopic analysis; type: functional, organism-based; how it was run: as §2
[10] = Drug metabolism in PBS buffer at 100 uM after 8 hrs by HPLC analysis; type: physicochemical; details: read-out: Drug metabolism
How it was run: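 Substrate incubated in PBS, pH 7.4, at 37 °C for 8 h; conversion measured by HPLC.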

Kidney [11] = assay: In vivo drug metabolism in Sprague-Dawley rat assessed as CDDO-Me formation in kidney at 30 mg/kg, ip measured at 90 mins by LC-MS/MS analysis; type: ADME, organism-based; details: 1.5 h
How it was run: (§6)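 Rats given a single ip injection, 20 mg/kg (0.04 mmol) of CDDO-Me or 30 mg/kg (0.04 mmol) of the prodrug; heart, kidney and liver collected over time; parent compound and liberated CDDO-Me measured by LC-MS/MS.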

Mus musculus [12] = assay: Renoprotective activity in db/db mouse assessed as […] in number of intraglomerular mesangial cells at 1 to 2 mg/kg, ip administered trice per week for 12 consecutive weeks measured at 11 weeks post dose by H/E-staining based microscopic analysis; type: functional, organism-based; how it was run: as §2
Kidney [13] = assay: In vivo drug metabolism in Sprague-Dawley rat assessed as CDDO-Me formation in kidney at 30 mg/kg, ip measured at 10 mins by LC-MS/MS analysis; type: ADME, organism-based; how it was run: as §6
Mus musculus [14] = assay: Renoprotective activity in db/db mouse assessed as reduction in loss of foot processes at 1 to 2 mg/kg, ip administered trice per week for 12 consecutive weeks measured at 11 weeks post dose by TEM microscopic analysis; type: functional, organism-based; how it was run: as §4
Mus musculus [15] = assay: Toxicity in db/db mouse assessed as effect on water consumption at 1 to 2 mg/kg, ip administered thrice per week for 12 consecutive weeks measured every other day; type: organism-based; details: in vivo; how it was run: as §3
[16] = target: Kelch-like ECH-associated protein 1 (Homo sapiens) (UniProt Q14145); assay: Inhibition of Keap1/Nrf2 (unknown origin) interaction transfected in HEK293 cells assessed as increase in cytosolic NQO1 levels after 48 hrs by Western blot analysis; type: cell-based; how it was run: as §1
Mus musculus [17] = assay: Antidiabetic nephropathic activity in db/db mouse assessed as reduction in urinary albumin at 1 to 2 mg/kg, ip administered thrice per week for 12 consecutive weeks measured at 24 hrs post 11 week administration; type: functional, organism-based; how it was run: as §5
Mus musculus [18] = assay: Toxicity in db/db mouse assessed as effect on food consumption at 1 to 2 mg/kg, ip administered thrice per week for 12 consecutive weeks measured every other day; type: organism-based; details: in vivo; how it was run: as §3
Mus musculus [19] = assay: Antidiabetic nephropathic activity in db/db mouse assessed as reduction in plasma creatinine levels at 1 to 2 mg/kg, ip administered thrice per week for 12 consecutive weeks measured at 11 weeks post dose; type: functional, organism-based

Sequence of Kelch-like ECH-associated protein 1 (Homo sapiens) (Q14145 whole entry): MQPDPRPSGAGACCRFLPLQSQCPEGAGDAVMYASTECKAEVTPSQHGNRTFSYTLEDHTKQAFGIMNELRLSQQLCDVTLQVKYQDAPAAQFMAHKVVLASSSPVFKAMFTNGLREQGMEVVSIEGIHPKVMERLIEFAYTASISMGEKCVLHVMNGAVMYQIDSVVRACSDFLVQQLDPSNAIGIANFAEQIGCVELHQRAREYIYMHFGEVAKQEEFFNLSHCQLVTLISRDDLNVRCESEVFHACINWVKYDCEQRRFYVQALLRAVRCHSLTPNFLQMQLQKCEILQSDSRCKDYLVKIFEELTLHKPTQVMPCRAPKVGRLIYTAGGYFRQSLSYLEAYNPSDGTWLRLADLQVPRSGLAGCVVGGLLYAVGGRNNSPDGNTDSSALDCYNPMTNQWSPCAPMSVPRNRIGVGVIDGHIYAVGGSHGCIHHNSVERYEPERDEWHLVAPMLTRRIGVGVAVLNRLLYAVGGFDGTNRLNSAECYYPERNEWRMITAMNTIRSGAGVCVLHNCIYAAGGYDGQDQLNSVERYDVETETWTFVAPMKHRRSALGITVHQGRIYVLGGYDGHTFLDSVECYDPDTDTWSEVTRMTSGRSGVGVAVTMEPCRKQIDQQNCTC
Sequence of hERG (KCNH2) (Q12809 whole entry): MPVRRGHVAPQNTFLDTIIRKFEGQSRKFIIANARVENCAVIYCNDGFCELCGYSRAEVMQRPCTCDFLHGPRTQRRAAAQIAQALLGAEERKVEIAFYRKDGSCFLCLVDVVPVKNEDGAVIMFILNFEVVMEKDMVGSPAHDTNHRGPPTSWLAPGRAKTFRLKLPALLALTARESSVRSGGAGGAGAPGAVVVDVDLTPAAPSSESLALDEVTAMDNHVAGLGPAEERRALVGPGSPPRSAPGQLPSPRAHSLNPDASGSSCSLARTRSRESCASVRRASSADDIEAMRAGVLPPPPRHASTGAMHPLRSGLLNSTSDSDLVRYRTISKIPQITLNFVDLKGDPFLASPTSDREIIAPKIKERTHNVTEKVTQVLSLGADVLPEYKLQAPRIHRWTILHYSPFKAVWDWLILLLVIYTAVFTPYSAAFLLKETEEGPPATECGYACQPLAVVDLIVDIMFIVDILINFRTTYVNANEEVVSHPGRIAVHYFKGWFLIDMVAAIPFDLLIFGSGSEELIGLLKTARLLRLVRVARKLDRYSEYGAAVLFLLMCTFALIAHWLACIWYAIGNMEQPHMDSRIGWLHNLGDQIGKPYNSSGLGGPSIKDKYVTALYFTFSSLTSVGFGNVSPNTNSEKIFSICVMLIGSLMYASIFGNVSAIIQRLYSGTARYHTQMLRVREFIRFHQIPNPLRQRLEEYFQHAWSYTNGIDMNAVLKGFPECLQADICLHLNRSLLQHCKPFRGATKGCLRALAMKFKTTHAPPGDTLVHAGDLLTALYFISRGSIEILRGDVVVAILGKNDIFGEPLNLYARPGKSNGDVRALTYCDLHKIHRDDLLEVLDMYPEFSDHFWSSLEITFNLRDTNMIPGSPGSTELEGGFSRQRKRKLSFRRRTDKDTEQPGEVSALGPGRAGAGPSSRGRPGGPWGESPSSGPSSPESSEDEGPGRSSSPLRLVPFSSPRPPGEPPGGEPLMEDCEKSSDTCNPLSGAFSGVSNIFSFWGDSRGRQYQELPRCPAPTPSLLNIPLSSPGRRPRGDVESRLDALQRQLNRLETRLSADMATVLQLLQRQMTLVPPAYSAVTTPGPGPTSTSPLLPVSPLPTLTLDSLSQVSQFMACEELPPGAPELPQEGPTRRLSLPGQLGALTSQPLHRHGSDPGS

| Compound | Drug metabolism [1] | inhibition [2] | Activity (Mus musculus [3]) | Activity (Mus musculus [4]) [%] | Activity (Mus musculus [5]) | Activity (Mus musculus [6]) | Activity (Mus musculus [7]) | Activity (Mus musculus [8]) | inhibition at 200 µM (hERG (KCNH2)) [%] | Activity (Mus musculus [9]) | degraded at 8 h, 100 µM [10] [%] | Drug metabolism (Kidney [11]) [µg/g] | Activity (Mus musculus [12]) | Drug metabolism (Kidney [13]) [µg/g] | Activity (Mus musculus [14]) | Activity (Mus musculus [15]) | inhibition [16] | Activity (Mus musculus [17]) | Activity (Mus musculus [18]) | Activity (Mus musculus [19]) |
| --- | --- | --- | --- | --- | --- | --- | --- | --- | --- | --- | --- | --- | --- | --- | --- | --- | --- | --- | --- | --- |
| COC(=O)[C@]12CCC(C)(C)C[C@H]1[C@H]1C(=O)C=C3[C@@]4(C)C=C(C#N)C(=O)C(C)(C)[C@@H]4CC[C@@]3(C)[C@]1(C)CC2 [BARDOXOLONE METHYL] | Metabolite_Detected | Active | Active | 11.3 | Active | Active | Active | inactive | – | – | – | – | – | – | – | – | – | – | – | – |
| COC(=O)[C@@H](N)CCC(=O)Nc1ccc(COC2=C(C#N)[C@H](O)[C@]3(C)C4=CC(=O)[C@@H]5[C@@H]6CC(C)(C)CC[C@]6(C(=O)OC)CC[C@@]5(C)[C@]4(C)CC[C@H]3C2(C)C)cc1 | – | – | – | – | – | – | – | – | 36.1 | Active | 20 | 0.18 | Active | 0.04 | Active | Non-Toxic | Dose-dependent effect | Active | Non-Toxic | Active |

Source: ChEMBL document CHEMBL4017544 (J Med Chem, 2017)
